The source made the active and inactive calls. The rule behind the calls is not given here.
Key:
[1] = target: Adenosine receptors; A1 & A3 (Homo sapiens) (UniProt P30542+P0DMS8); assay: Selectivity of Ki for human recombinant adenosine A3 receptor to Ki for human recombinant adenosine A1 receptor
Summary of the method: (§1)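 Competition binding on membranes from CHO cells stably transfected with individual human adenosine receptor subtypes; radioligands 1 nM [3H]CCPA (A1), 30 nM [3H]NECA (A2A), 1 nM [3H]HEMADO (A3); Ki from nonlinear curve fitting; selectivity as Ki ratio.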

Adenosine receptor A3 = target: T1, Adenosine receptor A3 (Homo sapiens, UniProt P0DMS8); assay: Displacement of [3H]HEMADO from human recombinant adenosine A3 receptor expressed in CHO cells; assay type: cell-based; summary of the method: as §1
T1 sequence (P0DMS8 whole entry): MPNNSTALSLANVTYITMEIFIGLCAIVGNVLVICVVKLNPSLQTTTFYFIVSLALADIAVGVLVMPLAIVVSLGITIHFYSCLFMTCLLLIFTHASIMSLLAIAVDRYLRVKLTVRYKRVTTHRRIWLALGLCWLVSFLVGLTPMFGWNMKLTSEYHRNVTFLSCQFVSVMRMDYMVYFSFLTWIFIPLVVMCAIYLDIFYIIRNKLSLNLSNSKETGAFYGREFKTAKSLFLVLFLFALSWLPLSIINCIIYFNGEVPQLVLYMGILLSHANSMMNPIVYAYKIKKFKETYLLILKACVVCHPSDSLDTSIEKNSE

Adenosine receptor A2a = Adenosine receptor A2a (Homo sapiens, UniProt P29274); assay: Displacement of [3H]NECA from human recombinant adenosine A2A receptor expressed in CHO cells; assay type: cell-based; summary of the method: as §1
Adenosine receptor A2a, sequence (P29274 whole entry): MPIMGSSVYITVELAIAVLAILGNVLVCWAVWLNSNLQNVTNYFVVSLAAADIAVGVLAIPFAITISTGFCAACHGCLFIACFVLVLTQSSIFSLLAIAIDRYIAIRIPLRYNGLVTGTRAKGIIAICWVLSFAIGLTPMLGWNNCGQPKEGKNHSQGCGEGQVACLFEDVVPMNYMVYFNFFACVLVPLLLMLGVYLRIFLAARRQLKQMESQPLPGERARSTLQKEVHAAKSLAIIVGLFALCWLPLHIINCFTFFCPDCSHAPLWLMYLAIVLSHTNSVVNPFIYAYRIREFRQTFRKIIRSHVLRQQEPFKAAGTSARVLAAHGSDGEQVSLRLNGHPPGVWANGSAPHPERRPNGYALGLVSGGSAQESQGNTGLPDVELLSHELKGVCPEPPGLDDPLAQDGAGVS

Adenosine receptor A1 = target: T2, Adenosine receptor A1 (Homo sapiens, UniProt P30542); assay: Displacement of [3H]CCPA from human recombinant adenosine A1 receptor expressed in CHO cells; assay type: cell-based
T2 sequence (P30542 whole entry): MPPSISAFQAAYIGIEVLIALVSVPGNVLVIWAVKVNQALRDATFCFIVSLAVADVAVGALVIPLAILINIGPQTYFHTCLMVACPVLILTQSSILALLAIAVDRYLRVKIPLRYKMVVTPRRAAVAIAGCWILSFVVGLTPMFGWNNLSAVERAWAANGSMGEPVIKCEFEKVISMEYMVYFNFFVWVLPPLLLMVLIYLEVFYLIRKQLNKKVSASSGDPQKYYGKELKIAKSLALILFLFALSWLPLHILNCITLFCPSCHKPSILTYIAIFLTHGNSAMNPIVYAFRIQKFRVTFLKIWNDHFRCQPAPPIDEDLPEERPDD

Adenosine receptor A2b = target: T3, Adenosine receptor A2b (Homo sapiens, UniProt P29275); assay: Agonist activity at human adenosine A2B receptor expressed in CHO cells assessed as inhibition of NECA-stimulated adenylyl cyclase activity; assay type: functional, cell-based
T3 sequence (P29275 whole entry): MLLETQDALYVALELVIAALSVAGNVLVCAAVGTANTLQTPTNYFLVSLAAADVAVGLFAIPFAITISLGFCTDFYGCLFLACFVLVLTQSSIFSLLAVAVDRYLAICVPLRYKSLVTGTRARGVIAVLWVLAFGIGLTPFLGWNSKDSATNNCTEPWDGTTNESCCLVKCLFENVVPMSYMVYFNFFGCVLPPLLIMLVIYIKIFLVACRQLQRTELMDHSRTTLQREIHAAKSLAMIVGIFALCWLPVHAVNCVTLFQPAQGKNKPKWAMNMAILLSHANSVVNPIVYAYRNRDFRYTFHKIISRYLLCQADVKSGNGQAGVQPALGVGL
Summary of the method: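 Membranes from CHO cells stably expressing human A2B receptor; inhibition of NECA-stimulated adenylyl cyclase activity measured, IC50 converted to Ki; curves fitted by nonlinear regression.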

Homo sapiens = organism: Homo sapiens; assay: Selectivity of Ki for human recombinant adenosine A2A receptor to Ki for human recombinant adenosine A1 receptor; summary of the method: as §1
Mus musculus [2] = assay: Analgesic activity in mouse assessed as reduction of formalin-induced early nociceptive behavior at 2 mg/kg, ip administered 10 mins before formalin challenge measured every 5 mins for 60 mins in presence of adenosine A1 receptor antagonist DPCPX; assay type: functional, organism-based; parameters: dose 2 mg/kg
Summary of the method: (§2)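 Mice, n = 8-10 per group, randomly assigned; drug or vehicle (0.9% NaCl) given i.p. 10 min before 1.25% formalin in saline (30 µL) into dorsal hind paw; DPCPX 3 mg/kg i.p. co-administered where stated. Lifting, licking, shaking, flinching timed every 5 min for 60 min; early phase 0-7 min, late 15-60 min; mean ± SEM.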

Mus musculus [3] = assay: Analgesic activity in mouse assessed as reduction of formalin-induced late nociceptive behavior at 2 mg/kg, ip administered 10 mins before formalin challenge measured every 5 mins for 60 mins in presence of adenosine A1 receptor antagonist DPCPX; assay type: functional, organism-based; parameters: dose 2 mg/kg; summary of the method: as §2
[4] = target: T4, Adenosine receptor A1 (Homo sapiens) (UniProt P30542); assay: Agonist activity human recombinant adenosine A1 receptor expressed in CHO cells assessed as inhibition of forskolin-stimulated adenylyl cyclase activity; assay type: functional, cell-based
T4 sequence (whole entry): T2 sequence (P30542 whole entry)
Summary of the method: (§3)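 CHO cells stably transfected with human receptor (A1 or A3); cyclase activity stimulated by 10 µM forskolin taken as 100%; percentage activity remaining after agonist-mediated inhibition reported; means ± SEM of three independent experiments.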

[5] = Lipophilicity log P of the compound; assay type: physicochemical; conditions: octanol/water
[6] = target: T5, Adenosine receptor A3 (Homo sapiens) (UniProt P0DMS8); assay: Agonist activity human recombinant adenosine A3 receptor expressed in CHO cells assessed as inhibition of forskolin-stimulated adenylyl cyclase activity; assay type: functional, cell-based; summary of the method: as §3
T5 sequence (whole entry): T1 sequence (P0DMS8 whole entry)

O[C@@H]1[C@H](O)[C@@H](CSc2ccccc2F)O[C@H]1n1cnc2c(NC3CCOC3)ncnc21 (stereo partly drawn)
Ratio Ki [1]: 3 | Ki (Adenosine receptor A3): 746 nM | Ki (Adenosine receptor A2a): 18900 nM | Ki (Adenosine receptor A1): 250 nM | Ki (Adenosine receptor A2b): > 10000 nM | Ratio Ki (Homo sapiens): 76

C[C@@]1(O)[C@H](O)[C@@H](CSc2ccccc2F)O[C@H]1n1cnc2c(NC3CCCC3)nc(Cl)nc21
Ratio Ki [1]: 0.5 | Ki (Adenosine receptor A3): 1150 nM | Ki (Adenosine receptor A2a): > 100000 nM | Ki (Adenosine receptor A1): 2150 nM | Ki (Adenosine receptor A2b): > 10000 nM | Ratio Ki (Homo sapiens): > 47

O[C@@H]1[C@H](O)[C@@H](CSc2ccccc2F)O[C@H]1n1cnc2c(NC3CCCC3)nc(Cl)nc21
Ratio Ki [1]: 2 | Ki (Adenosine receptor A3): 479 nM | Ki (Adenosine receptor A2a): 2190 nM | Ki (Adenosine receptor A1): 258 nM | Ki (Adenosine receptor A2b): > 10000 nM | Ratio Ki (Homo sapiens): 8

CCCn1c(=O)c2[nH]c(C3CCCC3)nc2n(CCC)c1=O
Activity (Mus musculus [2]): inactive | Activity (Mus musculus [3]): inactive

C[C@@]1(O)[C@H](O)[C@@H](CCl)O[C@H]1n1cnc2c(NC3CCCC3)nc(Cl)nc21
Ratio Ki [1]: 237 | Ki (Adenosine receptor A3): 3030 nM | Ki (Adenosine receptor A2a): 16200 nM | Ki (Adenosine receptor A1): 12.8 nM | Ki (Adenosine receptor A2b): > 10000 nM | Ratio Ki (Homo sapiens): 1770

C[C@@]1(O)[C@H](O)[C@@H](CCl)O[C@H]1n1cnc2c(NC3CC4CCC3C4)nc(Cl)nc21 (mixture of isomers)
Ratio Ki [1]: 644 | Ki (Adenosine receptor A3): 5900 nM | Ki (Adenosine receptor A2a): 31600 nM | Ki (Adenosine receptor A1): 9.16 nM | Ki (Adenosine receptor A2b): > 10000 nM | Ratio Ki (Homo sapiens): 3450

OC[C@H]1O[C@@H](n2cnc3c(NC4CC5CCC4C5)nc(Cl)nc32)[C@H](O)[C@@H]1O (mixture of isomers)
Ratio Ki [1]: 182 | Activity [4]: Active | Ki (Adenosine receptor A3): 129 nM | Ki (Adenosine receptor A2a): 797 nM | Ki (Adenosine receptor A1): 0.71 nM | Ki (Adenosine receptor A2b): > 10000 nM | Ratio Ki (Homo sapiens): 1120

C[C@@]1(O)[C@H](O)[C@@H](CO)O[C@H]1n1cnc2c(NC3CC4CCC3C4)nc(Cl)nc21 (mixture of isomers)
Ratio Ki [1]: 645 | Ki (Adenosine receptor A3): 4490 nM | Ki (Adenosine receptor A2a): 11800 nM | Ki (Adenosine receptor A1): 6.96 nM | Ki (Adenosine receptor A2b): > 10000 nM | Ratio Ki (Homo sapiens): 1700

OC[C@H]1O[C@@H](n2cnc3c(NC4CC5CCC4C5)ncnc32)[C@H](O)[C@@H]1O (mixture of isomers)
logP [5]: -0.14 | Ratio Ki [1]: 187 | Activity [4]: Active | Ki (Adenosine receptor A3): 101 nM | Activity [6]: Active | Ki (Adenosine receptor A2a): 1270 nM | Ki (Adenosine receptor A1): 0.54 nM | Ki (Adenosine receptor A2b): 4930 nM | Ratio Ki (Homo sapiens): 2350

O[C@@H]1[C@H](O)[C@@H](CCl)O[C@H]1n1cnc2c(NC3CC4CCC3C4)nc(Cl)nc21 (mixture of isomers)
Ratio Ki [1]: 875 | Activity [4]: Active | Ki (Adenosine receptor A3): 1410 nM | Ki (Adenosine receptor A2a): 2050 nM | Ki (Adenosine receptor A1): 1.61 nM | Ki (Adenosine receptor A2b): > 10000 nM | Ratio Ki (Homo sapiens): 1270

O[C@@H]1[C@H](O)[C@@H](CCl)O[C@H]1n1cnc2c(NC3CCCC3)nc(Cl)nc21
Ratio Ki [1]: 267 | Activity [4]: Active | Ki (Adenosine receptor A3): 417 nM | Ki (Adenosine receptor A2a): 2160 nM | Ki (Adenosine receptor A1): 1.56 nM | Ki (Adenosine receptor A2b): 4830 nM | Ratio Ki (Homo sapiens): 1380

Reference: ChEMBL document CHEMBL1153422, “N6-Cycloalkyl- and N6-bicycloalkyl-C5'(C2')-modified adenosine derivatives as high-affinity and selective agonists at the human A1 adenosine receptor with antinociceptive effects in mice” (J Med Chem, 2009)
